Experimental data pooled from the literature.
Each line is one published result; the experiments were not run side by side. Values after ≈ are worked out from the molar mass of the structure shown.

With `COc1cc2c(cc1OS(N)(=O)=O)CCN(Cc1cc(Br)c(OC)c(OC)c1)C2` the GI50 was 22 nM (CNSSF-539; cell growth or viability, SRB).
`C[C@@]1(O)CC[C@@]2(C)[C@@H](CC[C@@H]3[C@@H]2CC[C@]2(C)[C@@H]([N+](=O)[O-])CC[C@@H]32)C1` has an ED50 of 8.8 mg/kg (6 Hz seizures; mouse; intraperitoneal).
For `NNC(=O)c1ccncc1`, the MIC was 6.3 µg/mL (≈ 45.9 µM) (Mycolicibacterium aurum; microbial growth, agar dilution).
`CCOc1cccc(=O)c2c(C)n(Cc3ccc(Cl)cc3)c(C)c12` gave an EC50 of 590 nM (Plasmodium falciparum; parasite growth, SYBR Green; 3D7).
With `CC(C(=O)N1CCCC1)c1cccc(C(OC(=O)N2CCCC2)c2ccccc2)c1` (centres unmarked) the IC50 was 41000 nM (L1210; cell growth or viability; 48 h).
With `CCCCCCCCCCOc1cc2c(O)c(C(=O)OCC)cnc2cc1OCC` the IC50 was less than 5.7 nM (Plasmodium falciparum; parasite growth, SYBR Green; W2; blood stage).
With `CC(C(=O)NCC1CCCCC1)c1cccc(C(OC(=O)NCC2CCCCC2)c2ccccc2)c1` (centres unmarked) the IC50 was 11000 nM (L1210; cell growth or viability; 48 h).
`N.N.[Cl][Pt][Cl]` gave a GI50 of 6.8 µg/mL (COLO 205; cell growth or viability, ATP luminescence).
The EC50 of `CCCn1c(O)nnc1SCC(=O)Nc1cc(C(F)(F)F)ccc1Cl` is reported as 66.6 nM (Plasmodium falciparum; parasite growth, SYBR Green; 3D7).
For `CC(C(=O)NCCc1ccccc1)c1cccc(C(OC(=O)NCCc2ccccc2)c2ccccc2)c1` (centres unmarked), the IC50 was 13000 nM (FM3A; cell growth or viability; 48 h).
For `O=C1C(O)=C([C@H]2CC[C@H](c3ccc(Cl)cc3)CC2)C(=O)c2ccccc21`, the EC50 was 0.45 nM (Plasmodium falciparum; parasite growth, SYBR Green; 3D7).
For `C[C@]12CC[C@H](O)C[C@@H]1CC[C@@H]1[C@@H]2CC[C@]2(C)[C@@H]([N+](=O)[O-])CC[C@@H]12`, the ED50 was 83 mg/kg (6 Hz seizures; mouse; intraperitoneal).
`CCN(CC)CCCC(C)Nc1ccnc2cc(Cl)ccc12` (centres unmarked) gave an IC50 of 0.155 µg/mL (Plasmodium falciparum; parasite growth; W2; 72 h, drug-resistant strain, blood stage).
For `OC(c1cc(C(F)(F)F)nc2c(C(F)(F)F)cccc12)C1CCCCN1` (centres unmarked), the EC50 was 20.3 nM (Plasmodium falciparum; parasite growth, SYBR Green; 3D7).
